Results from PMC4651729 (ACS chemical neuroscience, 2015).
“Also recorded” adds a separate entry of the source.

Columns and labels:
MOR-1 = MOR-1 (Mus musculus, UniProt P42866)
[1] = test system: C57BL/6J, MOR-1 KO or KOR-1 KO mice; details: C57BL/6J mice, sc
[2] = doses 30 times the antinociceptive ED50
DOR-1 = DOR-1 (Mus musculus, UniProt P32300)
KOR-1 = KOR-1 (Mus musculus, UniProt P33534); assay: [35S]GTPγS binding assay, KOR-1; format: biochemical
mice = assay: conditioned place preference/aversion; format: in vivo, mouse; details: 2 days; for effect of pretreatment on cocaine-conditioned place preference: 16 1 mg/kg sc 10 min prior to cocaine 10 mg/kg sc; for place conditioning response to drug alone: 16 1 mg/kg sc, morphine 10 mg/kg ip, U50,488 30 mg/kg ip, cocaine 10 mg/kg sc
CD1 mice = assay: radiant heat tail flick analgesia; format: in vivo, mouse; details: for fold higher analgesic potency than morphine: tail flick, systemic (sc)
6TM/E11 = 6TM/E11 (Mus musculus, UniProt P42866); format: binding
In short: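 Membrane homogenates of whole brain from wild-type mice. Blockers at 200 nM: CTAP for MOR-1, U50,488H for KOR-1 and DPDPE for DOR-1.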

mouse KOR-1 = mouse KOR-1 (Mus musculus, UniProt P33534); assay: [125I]BNtxA competition binding, CHO cell membranes, KOR-1
In short: (§1)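 Membranes from CHO cells stably expressing the murine receptor clone, with no blockers, were incubated for 90 min at 25 °C in 50 mM potassium phosphate buffer (pH 7.4) with 5 mM MgSO4. Samples were then filtered on glass-fiber filters and washed with ice-cold 50 mM Tris-HCl (pH 7.4). Nonspecific binding was set with levallorphan 8 μM. Ki came from nonlinear regression. The 6TM/E11 comparison used mouse whole-brain membranes with CTAP, U50,488H and DPDPE, each at 200 nM.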

mouse DOR-1 = mouse DOR-1 (Mus musculus, UniProt P32300); assay: [125I]BNtxA competition binding, CHO cell membranes, DOR-1
In short: as §1

mouse MOR-1 = mouse MOR-1 (Mus musculus, UniProt P42866); assay: [125I]BNtxA competition binding, CHO cell membranes, MOR-1
In short: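 Mouse MOR-1 clone stably expressed in CHO cells; membranes incubated 90 min at 25 °C in 50 mM potassium phosphate buffer, pH 7.4, with 5 mM MgSO4, no blockers. Filtration through glass-fibre filters, three washes with ice-cold 50 mM Tris-HCl, pH 7.4. Nonspecific binding with 8 μM levallorphan, subtracted from total. Ki by nonlinear regression. Protein measured by Lowry method.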

O=C(N[C@@H]1C=C[C@H]2[C@H]3Cc4ccc(O)c5c4[C@@]2(CCN3CC2CC2)[C@H]1O5)c1cccc(I)c1 [Compound 16, 17-Cyclopropylmethyl-3-hydroxy-4,5α-epoxy-7,8-en-6-β-[(3′-iodo)benzamido]-morphinan]
agonist efficacy at MOR-1 (in words) (MOR-1; [35S]GTPγS, listed as 16 (MP1104)): full agonist eficacy; also recorded: full agonism
EC50 (MOR-1; read-out: EC50 MOR-1, [35S]GTPγS stimulation): 210 ± 30 pM
Emax (% stimulation) MOR-1 (MOR-1; relative to DAMGO at 100 nM): 103 ± 2.5 % stimulation
antinociception ED50 (95% confidence interval) [1]: 0.22 (0.17–0.29) mg/kg
seizures [2]: not observed to produce seizures
agonist efficacy at DOR-1 (in words) (DOR-1; [35S]GTPγS): full agonist eficacy
EC50 (DOR-1; read-out: EC50 DOR-1, [35S]GTPγS stimulation): 410 ± 110 pM
Emax (% stimulation) DOR-1 (DOR-1; relative to DPDPE at 100 nM): 88 ± 0.38 % stimulation
agonist efficacy at KOR-1 (in words) (KOR-1; [35S]GTPγS): full agonist eficacy
EC50 (KOR-1; read-out: EC50 KOR-1, [35S]GTPγS stimulation): 27 ± 2 pM
Emax (% stimulation) KOR-1 (KOR-1; relative to U50,488H at 100 nM): 104 ± 2.3 % stimulation
effect of pretreatment on cocaine-conditioned place preference (mice; listed as 16 (MP1104)): prevented significant place preference produced by cocaine; also recorded: prevented cocaine-conditioned place preference; also recorded: abolished cocaine preference; also recorded: effectively blocked cocaine-conditioned place preference
effect of pretreatment on cocaine-conditioned place preference (mice; listed as MP1104): prevented the reward behavior associated with cocaine
place conditioning response to drug alone (mice; listed as 16 (MP1104)): neither conditioned place preference nor aversion; also recorded: did not produce conditioned place preference or aversion; also recorded: produced neither preference nor aversion; also recorded: lacks rewarding and dysphoric properties
place conditioning response to drug alone (mice; listed as MP1104): did not cause place aversion or preference
antinociception after pretreatment with NOP antagonist J-113,397 (CD1 mice; CD1 mice, 16 0.5 mg/kg sc, J-113,397 30 mg/kg sc 15 min before, listed as 16 (MP1104)): No change in the antinociceptive efiect; also recorded: insensitive
antinociception after pretreatment with DOR-1 antagonist NTI (CD1 mice; CD1 mice, 16 0.5 mg/kg sc, NTI 20 mg/kg sc 15 min before, listed as 16 (MP1104)): attenuated the antinociceptive effects; also recorded: partially antagonized
antinociception after pretreatment with both norBNI and NTI (CD1 mice; CD1 mice, 16 0.5 mg/kg sc, listed as 16 (MP1104)): fully prevented antinociception; also recorded: eliminated the antinociceptive response
antinociception after pretreatment with KOR-1 antagonist norBNI (CD1 mice; CD1 mice, 16 0.5 mg/kg sc, norBNI 10 mg/kg sc 24 h before, listed as 16 (MP1104)): attenuated the antinociceptive effects; also recorded: partially antagonized
antinociception after pretreatment with MOR-1 antagonist β-FNA (CD1 mice; CD1 mice, 16 0.5 mg/kg sc, β-FNA 40 mg/kg sc 24 h before, listed as 16 (MP1104)): did not alter anti-nociception; also recorded: insensitive
tail flick analgesia (CI), ED50 (CD1 mice; sc, 30 min after dosing, mice, 95% CI or ± SEM): 0.33 ± 0.09 mg/kg
fold higher analgesic potency than morphine (CD1 mice; listed as 16 (MP1104)): 15 fold
fold higher analgesic potency than morphine (CD1 mice; listed as MP1104): approximately 15 fold
fold lower 6TM/E11 affinity than 1 (6TM/E11; compared with 1): 3 fold
Ki (6TM/E11; read-out: Ki 6TM/E11, [125I]BNtxA 0.1 nM, mouse brain, CTAP, DPDPE, U50,488 blockers at 200 nM): 470 ± 9 pM
fold higher KOR-1 affinity than corresponding 14-OH-epoxymorphinan analog (mouse KOR-1; 6 vs 19, 16 vs 1, 17 vs 20): 4.7 fold
selectivity for KOR-1 over 6TM/E11 sites (mouse KOR-1; ratio of Ki): 73 fold
Ki (mouse KOR-1; read-out: Ki KOR-1, [125I]BNtxA 0.1 nM, CHO membranes, mouse KOR-1): 6.4 ± 2 pM
fold higher DOR-1 affinity than corresponding 14-OH-epoxymorphinan analog (mouse DOR-1; 6 vs 19, 16 vs 1, 17 vs 20): 3 fold
selectivity for DOR-1 over 6TM/E11 sites (mouse DOR-1; ratio of Ki): 6 fold
Ki (mouse DOR-1; read-out: Ki DOR-1, [125I]BNtxA 0.1 nM, CHO membranes, mouse DOR-1): 80 ± 19 pM
fold higher MOR-1 affinity than corresponding 14-OH-epoxymorphinan analog (mouse MOR-1; 6 vs 19, 16 vs 1, 17 vs 20): 5 fold
selectivity for MOR-1 over 6TM/E11 sites (mouse MOR-1; ratio of Ki): 22 fold
Ki (mouse MOR-1; read-out: Ki MOR-1, [125I]BNtxA 0.1 nM, CHO membranes, mouse MOR-1): 21 ± 3.4 pM
